Assay results published in publication PMC9734322 (Inflammation Research, 2022).
pEC50: −log10 of the molar value.

Key:
[1] = test system: extrinsic pathway and common pathways of the coagulation cascade (plasma); assay: Prothrombin time test; format: biochemical, human; details: control 15 ± 2 s
[2] = test system: initiation or propagation pathway of the coagulation cascade (plasma); assay: Activated partial thromboplastin time; format: biochemical, human; details: control 41.3 ± 0.7 s
[3] = test system: calcium-dependent coagulation cascade factors (plasma); assay: Plasma recalcification time test; format: biochemical, human; details: control 196.9 ± 9 s
In short: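 Pooled citrated plasma from healthy donors (100 µL) was incubated with saline or test compound for 10 min at 37 °C. CaCl₂ was added (12.5 mM final) and clotting time recorded in a coagulometer. Mean ± SEM.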

ATP-induced paw edema = ATP-induced paw edema assay; format: in vivo, mice (Swiss Webster); details: 10 mM ATP subplantar, phlogistic agent
In short: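 Male Swiss Webster mice (~30 g) were given test compound at 100, 500 or 1000 ng/kg i.p. 1 h before ATP (10 mM/paw subplantar, 20 µL), with 0.9% NaCl in the contralateral paw. Diclofenac 10 mg/kg i.p. was the positive control and saline the negative control. Paw volume was read by plethysmometer 60 min after ATP. Three experiments on different days; mean ± SD; one-way ANOVA/Tukey.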

P2X7R = details: ATP concentration required for activation; cited from earlier work
[4] = test system: platelet-rich plasma (PRP); details: 1 µM, ADP 15 µM
[5] = test system: carrageenan-induced peritonitis; assay: Carrageenan-induced peritonitis, total and differential leukocyte count; format: in vivo, mice; details: for % Mononuclear cells / % Neutrophils: mean ± SD
In short: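 Mice were pretreated i.p. (100 µL) with test compound or dexamethasone 10 mg/kg, then given carrageenan 10 mg/kg i.p. 1 h later; PBS pH 7.4 served as negative control. Peritoneal fluid was collected 3 h after first administration. Total leukocytes were counted in a Neubauer chamber. Slides were methanol-fixed 5 min and Giemsa-stained 15–20 min; 100 cells were counted per slide. Three experiments on different days; mean ± SD; ANOVA/Tukey.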

[6] = pretreatment, then carrageenan 10 mg/kg 1 h later
[7] = substance alone, 10 mg/kg as printed, differential count of 100 cells

Molecule	prothrombin time ([1]; 1 µM) [s]	prothrombin time ([1]; 10 µM) [s]	clotting time in the aPTT test ([2]; 1 µM) [s]	clotting time in the aPTT test ([2]; 10 µM) [s]	plasma recalcification clotting time ([3]; 1 µM) [s]	plasma recalcification clotting time ([3]; 10 µM) [s]	% Mononuclear cells [5, 7]	% Neutrophils [5, 7]	also measured
O=C1CN=C(c2cccc(Br)c2)c2oc3ccccc3c2N1 [5-BDBD]	15.4 ± 0.7	15.7 ± 0.5	41.9 ± 0.6	42.5 ± 0.8	204.6 ± 9	195 ± 7			
Nc1ncnc2c1ncn2[C@@H]1O[C@H](COP(=O)(O)OP(=O)(O)OP(=O)(O)O)[C@@H](O)[C@H]1O [ATP]									increase in paw edema compared to the saline group (ATP-induced paw edema): 30%; pEC50 (P2X7R): ≤ 4.00
COc1cc(S(=O)(=O)O)cc2cc(S(=O)(=O)O)c(NC(=O)c3ccc(C)c(NC(=O)c4cccc(NC(=O)Nc5cccc(C(=O)Nc6cc(C(=O)Nc7cc8c(OC)cc(S(=O)(=O)O)cc8cc7S(=O)(=O)O)ccc6C)c5)c4)c3)cc12 [NF770]	15.5 ± 1	15.7 ± 1	40.9 ± 1	42.2 ± 1	200.4 ± 12	198 ± 8			
COC(=O)[C@H](c1ccccc1Cl)N1CCc2sccc2C1 [clopidogrel]									ADP-induced platelet aggregation [4]: inhibited ADP-induced platelet aggregation
C[C@@H]1C[C@H]2[C@@H]3CCC4=CC(=O)C=C[C@]4(C)[C@@]3(F)[C@@H](O)C[C@]2(C)[C@@]1(O)C(=O)CO [dexamethasone]							90 ± 6ª %	9 ± 7ª %	carrageenan-induced increase in white blood cells ([5]; dexamethasone 10 mg/kg i.p. pretreatment): reversed; % Mononuclear cells [5, 6]: 72 ± 9ª %; % Neutrophils [5, 6]: 27 ± 9ª^,g %
carrageenan							28 ± 8%	67 ± 10%	
